Experimental data taken from ChEMBL document CHEMBL3867438, “Cytotoxic Tirucallane and Apotirucallane Triterpenoids from the Stems of Picrasma quassioides” (J Nat Prod, 2016).

Key:
Type in all cases: functional, cell-based
[1] = Cytotoxicity against human A549 cells assessed as inhibition of cell proliferation after 48 hrs by MTT assay; conditions: A549, 48 h
How it was run: (§1)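 Cells grown in DMEM with 10% FBS, 100 U/mL penicillin, 100 μg/mL streptomycin, 37 °C, 5% CO2. Seeded 5 × 10^3 cells/well, 12 h, then exposed to compounds for 48 h. MTT (5 mg/mL stock) added for 4 h at 37 °C, formazan dissolved in DMSO, absorbance read at 570 nm. IC50 relative to untreated control. Triplicate, repeated twice; cis-platinum as positive control.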

[2] = Cytotoxicity against human MCF7 cells assessed as inhibition of cell proliferation after 48 hrs by MTT assay; conditions: MCF7, 48 h; how it was run: as §1
[3] = Cytotoxicity against human MKN28 cells assessed as inhibition of cell proliferation after 48 hrs by MTT assay; conditions: MKN-28, 48 h; how it was run: as §1

SMILES | IC50 [1] [µM] | IC50 [2] [µM] | IC50 [3] [µM]
CCO[C@@H]1O[C@@H](C=C(C)C)C[C@H]1[C@@H]1CC[C@]2(C)C3=CC[C@H]4C(C)(C)[C@@H](O)CC[C@]4(C)[C@H]3CC[C@@]12C | 8.3 | > 10 | 7.9
C[C@@H](C[C@@H](O)[C@H](O)C(C)(C)O)[C@@H]1CC[C@]2(C)C3=C(C(=O)C[C@@]12C)[C@@]1(C)CCC(=O)C(C)(C)[C@@H]1CC3=O | > 10 | > 10 | > 10
CO[C@@H]1O[C@H](C=C(C)C)C[C@H]1[C@@H]1CC[C@]2(C)C3=CC[C@H]4C(C)(C)[C@H](O)CC[C@]4(C)[C@H]3CC[C@@]12C | > 10 | > 10 | > 10
CCOC(=O)CC[C@]1(C)[C@H]2CC[C@@]3(C)[C@H]([C@@H](C)CC/C=C(\C)CO)CC[C@]3(C)C2=CC[C@H]1C(C)(C)O | > 10 | > 10 | > 10
CCO[C@H]1O[C@@H]([C@H](O)C(C)(C)O)C[C@H]1[C@@H]1CC[C@]2(C)C3=CC=C4C(C)(C)C(=O)CC[C@]4(C)C3=CC[C@@]12C | > 10 | > 10 | > 10
CCO[C@H]1O[C@H](C=C(C)C)C[C@H]1[C@@H]1CC[C@]2(C)C3=CC[C@H]4C(C)(C)[C@@H](O)CC[C@]4(C)[C@H]3CC[C@@]12C | > 10 | > 10 | > 10
C[C@@H](C[C@@H](O)[C@H](O)C(C)(C)O)[C@@H]1CC[C@]2(C)C3=CC(=O)[C@H]4C(C)(C)[C@@H](O)CC[C@]4(C)[C@H]3CC[C@@]12C | > 10 | > 10 | > 10
C[C@@H](CC[C@H](O)C(C)(C)O)[C@@H]1CC[C@]2(C)C3=CC[C@H]4C(C)(C)C(=O)CC[C@]4(C)[C@H]3CC[C@@]12C | > 10 | > 10 | 9.1
COC1OC(C=C(C)C)C[C@H]1[C@@H]1CC[C@]2(C)C3=CC[C@H]4C(C)(C)[C@H](O)CC[C@]4(C)[C@H]3CC[C@@]12C (stereo partly specified) | > 10 | > 10 | > 10
CCCCCC(=O)O[C@@H]1C[C@]2(C)C(=CC[C@H]2[C@]2(O)C[C@@H]([C@@H](O)C(C)(C)O)O[C@H]2OC)[C@]2(C)[C@H](O)C[C@H]3C(C)(C)C(=O)C=C[C@]3(C)[C@@H]12 | > 10 | > 10 | > 10
CC(C)(O)[C@H]1OC[C@H]([C@H]2CC[C@]3(C)C4=CC[C@H]5C(C)(C)C(=O)CC[C@]5(C)[C@H]4CC[C@@]23C)C[C@H]1O | 7 | 9.9 | 6.7
COC(=O)[C@@H](CCC=C(C)C)[C@@H]1CC[C@]2(C)C3=CC[C@@H]4[C@](C)(CCC(=O)[C@]4(C)CO)[C@H]3CC[C@@]12C | > 10 | > 10 | 8.3
